Bioassay records from PubChem.
TRPC4 PAM: allosteric potentiators of mouse TRPC4 channel | HEK293 TRPC4beta/mu-opioid, DAMGO EC20, Fluo-4 Ca2+ flux; stronger effect = higher value | B-score at 10 µM | hit rate 0.42% among 310,000;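 active = B-score of calcium response area above 5 SD of library B-scores, with initial fluorescence ratio within 5 SD of library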
Target sequence (Q9QUQ5 whole entry, looked up): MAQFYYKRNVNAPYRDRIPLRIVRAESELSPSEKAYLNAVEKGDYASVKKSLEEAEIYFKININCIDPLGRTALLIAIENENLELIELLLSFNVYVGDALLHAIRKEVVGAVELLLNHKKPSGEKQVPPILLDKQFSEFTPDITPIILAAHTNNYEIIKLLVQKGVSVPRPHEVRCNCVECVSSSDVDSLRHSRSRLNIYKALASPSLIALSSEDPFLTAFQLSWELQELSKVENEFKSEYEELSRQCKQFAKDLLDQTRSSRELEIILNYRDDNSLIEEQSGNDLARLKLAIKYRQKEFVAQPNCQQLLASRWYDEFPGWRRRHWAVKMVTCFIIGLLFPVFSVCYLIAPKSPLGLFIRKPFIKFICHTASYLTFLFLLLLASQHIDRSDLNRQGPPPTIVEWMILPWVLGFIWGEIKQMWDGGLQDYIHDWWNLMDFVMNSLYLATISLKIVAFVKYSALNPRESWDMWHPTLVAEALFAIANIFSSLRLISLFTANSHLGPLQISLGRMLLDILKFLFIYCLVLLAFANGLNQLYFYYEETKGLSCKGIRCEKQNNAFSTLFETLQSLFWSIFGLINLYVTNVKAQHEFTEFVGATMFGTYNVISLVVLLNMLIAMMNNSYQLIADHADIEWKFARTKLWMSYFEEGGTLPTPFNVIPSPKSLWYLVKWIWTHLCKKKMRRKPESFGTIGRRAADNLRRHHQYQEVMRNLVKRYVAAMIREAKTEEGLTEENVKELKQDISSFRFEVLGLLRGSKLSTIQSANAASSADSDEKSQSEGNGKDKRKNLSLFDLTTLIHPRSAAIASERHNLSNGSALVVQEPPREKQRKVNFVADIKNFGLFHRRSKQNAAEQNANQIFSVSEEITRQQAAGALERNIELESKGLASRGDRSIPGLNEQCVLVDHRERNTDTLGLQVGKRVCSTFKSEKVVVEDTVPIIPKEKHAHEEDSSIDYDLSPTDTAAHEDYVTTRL
TRPC4 agonist: TRPC4 (mouse) channel activation; Q9QUQ5; HEK293 TRPC4beta/mu-opioid, Fluo4 calcium fluorescence; stronger effect = higher value; B-score at 10 µM; hit rate 0.49% among 310,000;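 active = B-score above 5 SD of library B-scores, and initial fluorescence ratio not above library mean plus 5 SD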;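 also: positive B-score marks a calcium rise read as TRPC4 activation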
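Material: HEK293 stable line with TRPC4beta plus mu-opioid receptor; technique: Fluo4 calcium-sensitive dye fluorescence, kinetic, 1 Hz baseline; timing: Fluo4 dye loading 45 min at room temperature, 110 s recording; controls: assay buffer as low control, maximal DAMGO as high control; read-out: integrated baseline-normalised fluorescence ratio, converted to per-well B score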
TRPC6 inh: mouse TRPC6 channel inhibition | hit rate 1.1% among 310,000 | AID 2553 | HEK293-TRPC6, membrane potential dye, ACh-evoked depolarization; stronger effect = lower value | B-score at 10 µM | Q61143;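 active = B-score under library mean minus 3 SD, initial fluorescence not abnormally high, positive integrated signal ratio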;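 also: B-score derived from integrated fluorescence ratio over the kinetic read; more negative B-score means stronger inhibition of depolarization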
TRPC4 block: blocks the mouse TRPC4 cation channel. hit rate 0.39% among 300,000. AID 2247. HEK293 TRPC4beta/mu-opioid, DAMGO-evoked Fluo4 calcium flux; stronger effect = lower value. B-score at 10 µM. Q9QUQ5;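 active = B-score over 3 SD under the library average, no early fluorescence shift, positive overall ratio signal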
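Assay system: HEK293 cells with stable TRPC4beta plus mu-opioid receptor expression. Dosing: single dose. Measured by: Fluo4 Ca2+ flux fluorescence. Also added: DAMGO in two steps, submaximal then maximal. Read-out: B score from integrated Fluo4 fluorescence ratio.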
TRPC6 act: activates the mouse TRPC6 cation channel | HEK293-TRPC6 membrane potential dye fluorescence; stronger effect = higher value | B-score at 10 µM | hit rate 0.13% among 310,000;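 active = B-score of the integrated fluorescence ratio above library mean plus 3 SD, and starting fluorescence ratio within library mean plus 5 SD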;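 also: higher score means more depolarization so channel activation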
TRPC4 sel inh 2: mouse TRPC4 off-target activity of TRPC6 inhibitors, second screen; shares compounds with TRPC6 inh; HEK293 TRPC4/MOR, membrane potential dye fluorescence; channel activated by saturating DAMGO dose; inhibition, % at 10 µM; hit rate 42% among 920; AID 2776;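 active = compounds whose fluorescence signal differed from control wells by over 3 SD, either direction, in both duplicate plates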
TRPC4 spec: tests whether TRPC6 inhibitors also affect mouse TRPC4 | activity change, negative = inhibition, % at 10 µM | hit rate 61% among 920 | AID 2777 | HEK293 TRPC4/mu-opioid, membrane potential fluorescence | shares compounds with TRPC6 inh;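 active = rise or fall in signal beyond 3 SD of buffer-only wells in both replicate plates, either sign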;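 also: integrated kinetic ratio of fluorescence range over baseline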
HEK293 MPD ctr 2-1: second counter-screen for TRPC6 inhibitors: parental HEK293 cells. shares compounds with TRPC6 inh. parental HEK293 membrane potential dye fluorescence; maximal acetylcholine challenge after compound addition. signal change vs control, % at 10 µM. hit rate 31% among 920;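 active = membrane potential signal moving either way by over 3 SD of the maximum-effect control, in both duplicate plates, meaning non-specific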
HEK293 MPD ctr-1: parental HEK293 nonspecific activity of TRPC6 inhibitors. AID 2780. parental HEK293 membrane potential dye fluorescence. shares compounds with TRPC6 inh. membrane potential signal change, % at 10 µM. hit rate 60% among 920;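 active = membrane potential signal shifting up or down by more than 3 SD of buffer-only wells, on both duplicate plates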
HEK293 MPD ctr-2: checks TRPC6 modulator effects in parental HEK293 cells | shares compounds with TRPC6 inh | hit rate 51% among 2,400 | membrane potential signal change, % at 10 µM | membrane potential dye fluorescence;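 active = membrane potential signal moves up or down beyond 5 SD from buffer-only wells, on both duplicate plates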
HEK293 MPD ctr 2-2: second counter-screen for TRPC6 modulators: effect in parental HEK293 cells; shares compounds with TRPC6 inh; membrane potential dye fluorescence; after compound, maximal acetylcholine stimulation; inhibition, % at 10 µM; hit rate 14% among 2,400; AID 488926;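 active = membrane potential signal drops by more than 5 SD from the mean control signal, in both duplicate plates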
TRPC4/MOR mod: mouse TRPC4 off-target activity of TRPC6 modulators; shares compounds with TRPC6 inh; AID 488927; HEK293 TRPC4/mu-opioid, membrane potential fluorescence; percent change from control (negative = decrease, positive = increase), % at 10 µM; hit rate 69% among 2,400;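 active = membrane potential signal moved up or down beyond 5 SD of buffer control wells, in both duplicate plates, actives on both sides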
TRPC4/MOR inh 2: mouse TRPC4 off-target activity of TRPC6 modulators, second screen | shares compounds with TRPC6 inh | HEK293 TRPC4/mu-opioid, membrane potential dye fluorescence; stimulated with maximal-effect DAMGO | inhibition, % at 10 µM | hit rate 55% among 2,400;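 active = drop in membrane potential signal beyond 5 SD of the control wells in both duplicate plates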;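 also: TRPC4 counter screen for TRPC6 hits run under conditions tuned for TRPC6 not TRPC4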
TRPC6 block conf: mouse TRPC6 inhibitor confirmation. inhibition, % at 10 µM. shares compounds with TRPC6 inh. hit rate 43% among 3,300. HEK293-TRPC6, membrane potential dye, ACh-evoked depolarization;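 active = fluorescence ratio falls more than 5 SD below the full-stimulation control mean, in both duplicate runs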;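 also: integrated fluorescence ratio of peak minus minimum over baseline after agonist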
TRPC6 act conf: mouse TRPC6 activator confirmation. hit rate 11% among 2,800. HEK293-TRPC6 membrane potential dye fluorescence, FDSS. activation, % at 10 µM. shares compounds with TRPC6 inh. AID 488961;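 active = ratio signal rise beyond 5 SD above unstimulated control wells' mean, seen in both duplicate runs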
A number is an active result; . = inactive; / = not tested or not shown. Most compounds without a hit are left out; they make up all but 2.3% or so of the library.

SMILES | TRPC4 PAM | TRPC4 agonist | TRPC6 inh | TRPC4 block | TRPC6 act | HEK293 MPD ctr-2 | HEK293 MPD ctr 2-2 | TRPC4/MOR mod | TRPC4/MOR inh 2 | TRPC6 block conf | TRPC6 act conf | others
C[N+](C)(C)CC#CCN1CCCC1=O | . | 86 | -5.94 | . | . | 103.0% | 60.5% | 45.0% | . | 78.5% | /
CCCN1CCC[C@@H]2Cc3[nH]ncc3C[C@H]21 | . | . | . | . | . | / | / | / | / | / | /
O=C(NC1CONC1=O)OCC(Cl)(Cl)Cl (centres undefined) | . | . | . | . | . | / | / | / | / | / | /
CN1CCCC(C(O)(c2ccccc2)c2ccccc2)C1 (centres undefined) | . | . | . | . | . | / | / | / | / | / | /
O=C(O)C(O)(c1ccccc1)C1CCCC1 (centres undefined) | . | . | . | . | . | / | / | / | / | / | /
C=CCN(c1ccc(C(=O)N(CC)CC)cc1)S(C)(=O)=O | . | . | -5.57 | . | . | . | . | . | . | . | .
Clc1cccc(N2CCNCC2)c1Cl | . | . | -8.96 | . | . | / | / | / | / | 55.5% | . | TRPC4 sel inh 2=72.5%;TRPC4 spec=-0.4%;HEK293 MPD ctr 2-1=.;HEK293 MPD ctr-1=1.9%
c1ccc2c(c1)CC1CNCc3cccc(c31)S2 (centres undefined) | . | . | -7.08 | . | . | / | / | / | / | 66.2% | . | TRPC4 sel inh 2=62.0%;TRPC4 spec=.;HEK293 MPD ctr 2-1=.;HEK293 MPD ctr-1=.
CCCC(CCC)C(=O)OC[N+](C)(C)CCOC(=O)C(O)(c1ccccc1)C1CCCC1 (centres undefined) | . | . | -11.1 | . | . | / | / | / | / | 91.7% | . | TRPC4 sel inh 2=.;TRPC4 spec=.;HEK293 MPD ctr 2-1=-29.0%;HEK293 MPD ctr-1=.
Cc1cc(C)[n+](CCCC[n+]2c(C)cc(C)cc2C)c(C)c1 | . | . | -8.89 | . | . | -437.5% | 98.5% | -70.5% | 59.0% | 66.0% | .
O=C1NC(=O)N(c2ccc(F)cc2)C(=O)/C1=C/c1ccsc1 | . | . | -5.49 | . | . | . | . | . | . | . | /
CC(C)[N+]12CCC(CC1)C(C(O)(c1ccccc1)c1ccccc1)C2 (centres undefined) | . | . | . | . | . | / | / | / | / | / | /
CC(C)(C)C(=O)OC[N+](C)(C)CCOC(=O)C(O)(c1ccccc1)C1CCCC1 (centres undefined) | . | . | -5.6 | . | . | . | 83.0% | . | . | 86.0% | .
COc1cc2c(cc1OC)-c1c(OC)c(OC)cc3c1[C@H](C2)[N+](C)(C)CC3 | . | . | -8.59 | . | . | -404.5% | 63.0% | -69.0% | 63.5% | 59.5% | .
Cc1cccc(N2CCc3c2nc2ccccc2c3N)c1 | . | . | -13.7 | -7 | . | -192.0% | 74.5% | -49.0% | 97.5% | 81.0% | .
